PGE2 EP2 inh: blocks the human prostaglandin E2 receptor EP2 | C6 glioma cells expressing human EP2, cAMP TR-FRET; cells stimulated with saturating PGE2 | inhibition, % at 25 µM | 0.52% of 260,000 active | AID 1422;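 active means percent inhibition above 40 after rounding to a whole number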;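 further: rat C6 glioma host cells with rolipram phosphodiesterase inhibitor present; the protocol text gives 20 µM as final concentration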
Target sequence (P43116 whole entry, looked up): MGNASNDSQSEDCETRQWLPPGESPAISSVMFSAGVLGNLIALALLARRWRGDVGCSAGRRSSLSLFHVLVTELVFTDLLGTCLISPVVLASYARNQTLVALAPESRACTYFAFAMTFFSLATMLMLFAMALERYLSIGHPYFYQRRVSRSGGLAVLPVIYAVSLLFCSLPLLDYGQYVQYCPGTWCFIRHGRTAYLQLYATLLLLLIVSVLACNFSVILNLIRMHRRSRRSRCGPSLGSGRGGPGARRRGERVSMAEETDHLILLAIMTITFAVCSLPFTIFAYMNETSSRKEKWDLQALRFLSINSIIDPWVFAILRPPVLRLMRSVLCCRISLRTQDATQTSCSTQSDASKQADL
FXIa inh: blocks human coagulation factor XIa protease activity; P03951; purified FXIa, Boc-Glu-Ala-Arg-AMC fluorogenic substrate; inhibition, % at 5 µM; 0.14% of 220,000 active; AID 798;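 active means inhibition of at least 40%; inactive means inhibition below 40%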;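 further: fluorescence of freed AMC excited at 355 nm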
EP2 mod: modulators of human EP2 prostaglandin E2 receptor; P43116; EP2-expressing cells, cAMP HTRF FRET, PGE2 co-stimulation; induction, % at 25 µM; 0.83% of 260,000 active; AID 940;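 active means compounds whose cAMP rise, as percent of the full-agonist control response, exceeds 60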;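 further: rat C6 glioma line stably carrying human EP2 under a CMV promoter; the protocol text gives 20 µM as final concentration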
KLK5 inh: blocks human kallikrein 5 protease activity; 0.59% of 210,000 active; AID 873; recombinant hK5, fluorogenic AMC substrate cleavage; inhibition, % at 5 µM;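 active means inhibition of 40% or more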
FXIIa inh: blocks human coagulation factor XIIa protease activity; P00748; 0.3% of 220,000 active; purified FXIIa, Boc-QGR-AMC fluorogenic substrate, 2 h; inhibition, % at 5 µM; in the data active means inhibition above about 40%
thrombin 1536: blocks human thrombin protease activity. P00734. alpha-thrombin, Boc-VPR-AMC fluorogenic substrate cleavage. inhibition, % at 5 µM. 0.26% of 220,000 active;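 active means inhibition at or above 40%; inactive means inhibition below 40%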
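Assay system: human alpha-thrombin enzyme. Reagent: Boc-VPR-AMC substrate, 15 µM final. Compound dosing: one concentration per compound, 5 µM, with 0.2% DMSO. Incubation: room-temperature reaction. Technique: AMC fluorescence, 355/460 nm. Measure: % inhibition relative to enzyme controls and enzyme-free blanks.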
Large screens that a line does not name were inactive; ! = not active in a repeat. Rows were chosen to be rich in hits. Some 2.1% of all compounds tested hit in one or more screens of this group.

Cc1ccc(N2CC(C(=O)NC3=NCCS3)CC2=O)cc1 (stereo not given)	none
Nc1cc(-c2cccs2)nn(CC(=O)N(C2CCCCC2)C2CCCCC2)c1=O	none (no result: FXIa inh, KLK5 inh, FXIIa inh, thrombin 1536)
O=C(CN1CCOCC1)Nc1ccccc1C(=O)O	PGE2 EP2 inh 125.8!
O=C(Nc1nc2c(s1)CCCC2)c1cc2ccccc2oc1=O	none (no result: FXIa inh, KLK5 inh, FXIIa inh, thrombin 1536)
CC1(C)[C@@H]2CC[C@@]1(CS(=O)(=O)Nc1ccccc1)C(=O)C2	PGE2 EP2 inh 51 (no result: FXIa inh, KLK5 inh, FXIIa inh, thrombin 1536)
COc1cc(NC(=O)CN(C)S(=O)(=O)c2ccc3c(c2)CCC(=O)N3)cc(OC)c1	KLK5 inh 49
CCSc1nc2c(c(=O)n(C)c(=O)n2C)n1Cc1ccccc1Cl	none (no result: FXIa inh, KLK5 inh, FXIIa inh, thrombin 1536)
CC(CCc1ccccc1)NC(=O)c1ccc(Cl)nc1 (stereo not given)	none
CC(=O)c1sc(C(C)(C)C)cc1NC(=O)c1ccccc1C(=O)O	EP2 mod 77
Cn1c(SCC(N)=O)nnc1-c1ccccc1	none
CN(NC1OC(=O)c2ccccc21)c1ncc(Cl)cc1C(F)(F)F (stereo not given)	FXIIa inh 107.0
N#Cc1ccccc1NC(=O)COC(=O)COc1ccccc1[N+](=O)[O-]	thrombin 1536 42
Cn1c(-c2ccccc2)cnc1SCC(N)=O	FXIIa inh 58.8
COc1ccc(NC(=O)C2CCCCN2S(=O)(=O)c2ccc(F)cc2)cc1 (stereo not given)	KLK5 inh 53
CCCn1[nH]cc(SC)c(=O)c1=O	KLK5 inh 121.6
Cc1ccc(S(=O)(=O)c2c(C)cc(C)nc2N2CCCC2)cc1	none
CC(C)c1nc2ccccc2c2nn(CC(=O)NCCCN3CCCC3=O)c(=O)n12	none (no result: PGE2 EP2 inh, FXIa inh, KLK5 inh, FXIIa inh, thrombin 1536)
COc1ccccc1NC(=O)N1CCCC1C(=O)NC1CCCCC1 (stereo not given)	thrombin 1536 53.6
O=C(NCC(=O)N1CCN(S(=O)(=O)/C=C/c2ccccc2)CC1)c1ccc(Cl)cc1	none
Cc1ccc2cc(CN(CCN(C)C)C(=S)NCC3CCCO3)c(=O)[nH]c2c1 (stereo not given)	none (no result: FXIa inh, KLK5 inh, FXIIa inh, thrombin 1536)
CCOC(=O)CCC(=O)NCc1ccc2c(c1)cc(C)n2C	KLK5 inh 54
CCOC(=O)c1c(NC(=O)COc2ncnc3ccccc23)sc(C)c1CC	KLK5 inh 69
COc1ccc(N2CC(C(=O)Nc3ncccc3C)CC2=O)cc1 (stereo not given)	KLK5 inh 63
COc1ccc(-c2[nH]ncc2N=Nc2cc(C)cc(C)c2)cc1	none
CCOC(=O)N1CCc2c(sc(NC(=O)c3ccc(Cl)s3)c2C(N)=O)C1	none
CN1CCN(CC(=O)Nc2ccccc2Sc2ccccc2)CC1	none
Cc1nn(-c2ccccc2)c(N)c1C(O)(C(F)(F)F)C(F)(F)F	KLK5 inh 42
O=C(Nc1ccccc1-c1nc2ccccc2s1)c1cccnc1Cl	EP2 mod 63.1
O=C(NNC(=O)c1cccs1)c1ccc(Br)o1	FXIa inh 43
O=c1c(Cl)c(Cl)cnn1Cc1ccc(F)cc1	FXIIa inh 52
Cc1ccc(NC(=O)c2cc(N3C(=O)C=CC3=O)ccc2N2CCOCC2)cc1	PGE2 EP2 inh 118
O=C(O)c1ccc(-n2nc(C(F)(F)F)c3c2-c2ccoc2CC3)cc1	none
CCCCCCCc1nc2c(=O)n(C)c3ccccc3c2o1	EP2 mod 69.7
CCOC(=O)C1=C(C)NC(=S)N(C(C)=O)C1c1ccc(OC)c(OC)c1 (stereo not given)	KLK5 inh 48, FXIIa inh 48
CC(OC(=O)c1cccs1)C(=O)NCc1ccc2c(c1)OCO2 (stereo not given)	none
Cc1cccc2cc(CN(Cc3cccs3)C(=O)c3cccs3)c(=O)[nH]c12	none (no result: FXIa inh, KLK5 inh, FXIIa inh, thrombin 1536)
CCOc1ccc(NC(=O)c2ccc(CNc3c(N4CCCC4)c(=O)c3=O)cc2)cc1	thrombin 1536 41.1
C#CC(O)(c1ccccc1)c1cccnc1 (stereo not given)	none (no result: FXIa inh, KLK5 inh, FXIIa inh, thrombin 1536)
CN(C)/C=C1\C(=O)ON=C1c1ccccc1	none
CC1(C)C(=O)Nc2ccccc2N1C(=O)CSc1ncccn1	none
CCOC(=O)c1c(N)nn(C(=O)C(C)C)c1-c1ccccc1	EP2 mod 63
CC(C)(C)N1C(=O)Cc2c1nc(N)c1c(N)nc(N3CCCCC3CO)c(C#N)c21 (stereo not given)	PGE2 EP2 inh 44
COc1ccc(CCCc2n[nH]c(=S)n2C)cc1C	KLK5 inh 43
